Screens: PubChem BioAssay, several laboratories
TAAR1 agonist: human TAAR1 agonists, primary screen, Fluo-8 calcium fluorescence, CHO RD-HGA16 cells; activation, % at 3 µM; actives 0.99% (n = 360,000); vehicle wells 0%, saturating PEA agonist 100%; Trace amine-associated receptor 1 (Homo sapiens), Q96RJ0; AID 624467, 2012;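 active means activation above the mean activation of all test compounds in the run plus 3 SD, cut at about 38% in these data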
Target sequence (Q96RJ0 whole entry, looked up): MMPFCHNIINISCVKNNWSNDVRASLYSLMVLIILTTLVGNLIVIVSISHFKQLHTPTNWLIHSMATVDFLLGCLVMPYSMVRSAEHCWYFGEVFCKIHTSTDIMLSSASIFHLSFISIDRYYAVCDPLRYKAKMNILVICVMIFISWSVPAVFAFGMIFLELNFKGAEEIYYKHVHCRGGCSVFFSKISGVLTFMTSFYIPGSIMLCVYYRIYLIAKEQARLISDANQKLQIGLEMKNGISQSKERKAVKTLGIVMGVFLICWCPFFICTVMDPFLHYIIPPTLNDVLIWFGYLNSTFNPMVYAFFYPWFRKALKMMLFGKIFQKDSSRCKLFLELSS
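System: CHO RD-HGA16 cells carrying human TAAR1 plus Gα16; Incubation: 17-24 h seeding, 75 min 37 °C dye, 30 min RT; Measured by: Fluo-8 fluorescence, 5 s baseline then 140 s kinetic read; Control set: DMSO and PEA EC100; Replication: single well for each compound.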
VLA-4 inh: inhibition in human VLA-4 binding assay, primary screen, VLA-4 allosteric modulator project, MLPCN library, flow cytometry, VLA-4 expressing cells | AID 2557, 2010 | inhibition, % (about 7 µM as worked out from the volumes in the protocol) | actives 0.2% (n = 330,000) | ligand binding flow cytometry; in the data active means inhibition above about 50%
TAAR1 antagonist: human TAAR1 antagonists, primary screen, Fluo-8 calcium fluorescence, CHO RD-HGA16 cells | inhibition, % at 3 µM | actives 1.5% (n = 360,000) | antagonist | Trace amine-associated receptor 1 (Homo sapiens), Q96RJ0;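 active means inhibition above a per-plate cutoff, the mean inhibition of test compounds on that plate plus 3 SD, cut at about 49% in these data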;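 further: 0% = DMSO plus EC80 beta-PEA response and 100% = DMSO alone without agonist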
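Assay system: RD-HGA16 CHO cells with stable hTAAR1 and Gα16 / Reagent: EC80 β-phenethylamine stimulus / Doses: 3 µM, single point / Timing: dye loading 75 min at 37 °C, then 30 min room temperature / Measured by: Fluo-8 intracellular calcium dye fluorescence, real-time kinetic reads / Controls: vehicle wells and EC80 agonist wells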
Platelet DG rel: inhibitors of platelet dense granule secretion, primary screen, cell-based, MLPCN, human platelets | human platelet-rich plasma, SFLLRN dense granule ATP release, luminescence | actives 0.22% (n = 300,000) | AID 1663, 2009 | inhibition, %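 (compounds screened at 7.5 µM in platelet-rich plasma)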;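 active means mean replicate score, as percent of positive control, at or above 50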
Rce1 inh: yeast Rce1p protease inhibitors, primary screen, biochemical, fluorescence, cell-free homogeneous. yeast membranes, quenched prenylated peptide cleavage fluorescence. actives 0.27% (n = 290,000). AID 2563, 2010. CAAX prenyl protease 2 (Saccharomyces cerevisiae (strain ATCC 204508 / S288c)), Q03530. calls only;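 active means fall in fluorescence gain of 50% or more versus controls, with final raw signal at or below 3038400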;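 further: plate controls were neutral control wells for no effect and wells lacking membranes for full effect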
Target sequence (Q03530 whole entry, looked up): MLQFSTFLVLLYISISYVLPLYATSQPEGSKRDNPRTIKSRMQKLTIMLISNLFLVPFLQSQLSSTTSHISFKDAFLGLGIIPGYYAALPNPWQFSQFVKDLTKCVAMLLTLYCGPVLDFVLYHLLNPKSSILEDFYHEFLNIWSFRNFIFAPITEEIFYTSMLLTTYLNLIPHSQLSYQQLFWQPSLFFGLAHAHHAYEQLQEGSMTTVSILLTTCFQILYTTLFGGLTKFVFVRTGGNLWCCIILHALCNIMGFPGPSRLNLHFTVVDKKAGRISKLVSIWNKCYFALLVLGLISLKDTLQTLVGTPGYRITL
An asterisk follows results filed as active; i = inactive; · = no result given; + = active, no number. Only some compounds are listed: those with a hit (about 2.6% of all), similar ones and a draw of the others.

SMILES	TAAR1 agonist	VLA-4 inh	TAAR1 antagonist	Platelet DG rel	Rce1 inh
Cc1cc(C)cc(NC(=O)Cn2ncn3c(cc4ccccc43)c2=O)c1	39.3*	-6.5	11.8	-4.0	i
CCOc1ccc(OCCC(=O)Nc2ccc(N3CCOCC3)cc2N2CCOCC2)cc1	1.0	·	-8.4	·	·
COC(=O)c1cc(C)nc(Nc2nc(C(N)Cc3ccc(Cl)cc3)cs2)n1 (centres undefined)	9.2	·	9.7	·	·
O=C1NC(=S)S/C1=C\C=C\c1ccc([N+](=O)[O-])o1	57.7*	·	72.3*	·	·
c1ccc(-c2nc3ccccc3[nH]2)nc1	1.4	-1.2	-10.7	14.2	i
O=C(COc1ccc(Cl)cc1)Nc1nc(-c2ccncc2)cs1	11.9	1.9	26.5	23.0	i
Cc1ccc2nc(C(O)C(O)c3nc4ccc(C)cc4[nH]3)[nH]c2c1 (centres undefined)	38.4*	1.8	-7.2	-2.7	i
CC(C)(C)c1ccc(C(=O)N2CCC(=O)N(C(CO)Cc3ccccc3)CC2)cc1 (centres undefined)	46.3*	-13.2	35.4	-1.7	i
CC(=O)c1c(NCc2ccccc2)nc(=O)n(-c2ccccc2)c1C	8.8	18.3	10.0	1.0	i
COc1cc2c(cc1OC)C(CCc1ccccc1)=NCC2	0.7	-2.0	-13.1	-1.5	+
CNC(=O)c1ccc(NC(=O)c2ccccc2OCc2c(C)noc2C)cc1	4.0	·	3.4	·	·
Cc1nc(Br)c(Br)n1Cc1ccccc1	2.8	·	-21.4	·	·
O=C(N/N=C/c1ccc(Cl)cc1)c1ccc2nc[nH]c2c1	17.5	·	53.1*	·	·
CC(OC(=O)c1ccc(O)cc1)C(=O)Nc1ccc(Oc2ccccc2)cc1 (centres undefined)	2.6	0.4	49.4*	·	·
COc1ccc(/C=N/Nc2nccnc2Cl)cc1	0.1	-4.1	-22.0	81.6*	i
O=C1c2ccccc2C(=O)N1CCC#Cc1ccc2cc(CCO)oc(=O)c2c1	20.1	-13.1	72.0*	·	·
COc1ccc(-c2nc3ncccc3o2)cc1NC(=O)c1ccco1	1.9	-6.6	-16.5	-4.7	+
Cc1cccc(C)c1NC(=O)CN(C)C(=O)C1CC(=O)N(c2cccc3ccccc23)C1 (centres undefined)	3.0	-2.5	-10.6	·	·
Cc1ccc(Cl)cc1N1CCN(C(=O)C2CCN(S(=O)(=O)c3c(C)nn(C)c3C)CC2)CC1	36.4	-13.6	76.8*	0.0	i
COc1ccc(NC(=O)Cn2nc(C(=O)O)c3ccccc3c2=O)cc1S(=O)(=O)N1CCCCC1	0.3	0.0	7.2	·	·
Cc1cc(NCc2ccccc2)c2ccccc2n1	18.0	8.7	5.9	0.3	·
Cc1ccc(C(=O)N[C@H](C(=O)OCC(=O)c2ccc[nH]2)C(C)C)cc1	1.5	20.7	-2.9	9.5	i
CC(=O)c1ccc(N2CCN(c3ncccn3)CC2)cc1	1.4	14.3	-9.1	2.5	i
O=C(N[C@H]1c2ccccc2C[C@H]1O)[C@H]1O[C@@H](n2ccc(=O)[nH]c2=O)[C@H](O)[C@@H]1O	1.3	·	-3.2	·	·
COc1ccc(CSc2nc3ccccc3c(=O)[nH]2)cc1F	15.9	0.0	49.5*	-3.7	i
SMILES	TAAR1 agonist	VLA-4 inh	TAAR1 antagonist	Platelet DG rel	Rce1 inh
O=C1c2cccc(OCC(=O)N3N=C(c4cccs4)CC3c3ccc(F)cc3)c2CCN1Cc1cccnc1 (centres undefined)	6.8	7.2	-13.8	-7.0	+
C[C@H](CO)N1C[C@H](C)[C@@H](CN(C)C(=O)Nc2ccc3c(c2)OCO3)Oc2c(NC(=O)Nc3ccc(C(F)(F)F)cc3)cccc2C1=O	33.9	-1.1	79.7*	·	·
O=C(CSc1nnc(SCc2ccccc2)s1)N/N=C/c1c[nH]c2ccccc12	4.6	·	0.3	0.5	i
COc1ccc(CC(=O)Nc2cc(F)ccc2F)cc1S(=O)(=O)N1CCOCC1	1.6	·	-9.3	·	·
Cc1ccc(C)c(N2CCN(C(=O)c3nn(C)c4c3CS(=O)(=O)c3ccccc3-4)CC2)c1	7.2	11.4	43.0	10.5	i
CCCC(=O)NC(=S)Nc1cccc(NC(=O)c2ccc(Cl)cc2Cl)c1	11.1	0.9	56.3*	-7.0	i
Cc1cc(Br)ccc1NC(=O)CNC(=O)Cn1ncc(Cl)c(Cl)c1=O	11.2	49.8*	1.5	11.7	·
CCn1c2ccccc2c2cc(NC(=O)CSc3nnc(-c4cccc(Cl)c4)o3)ccc21	3.4	5.9	-15.3	61.1*	i
CCOC(=O)Cc1nnc(NC(=O)COc2ccc(C)cc2)s1	38.3*	0.2	-4.3	-12.4	i
Cc1cc(N/C=C/C(=O)c2ccccc2)ccc1Br	-0.2	16.8	0.7	9.8	i
CCC(NS(=O)(=O)c1ccc2c(c1)NC(=O)C(C)C(=O)N2)c1cccs1 (centres undefined)	0.7	-10.0	-2.1	-4.0	i
COCCn1c(SCc2ccc(OC)c(F)c2)nc2ccccc2c1=O	12.6	-4.3	15.8	-10.8	i
O=C(Nc1ccn(Cc2c(F)c(F)cc(F)c2F)n1)c1ccc(COc2ccccc2Cl)cc1	·	-6.0	·	-8.2	i
O=C(NCCC1=CCCCC1)NC1CCCCC1	3.2	11.3	-5.8	54.0*	i
S=c1[nH]nc(-c2cccs2)n1/N=C/c1c(Cl)cccc1Cl	47.5*	-3.6	52.6*	-3.1	i
COCCCNc1c2c3c(cccc3[nH]c1=O)C(=O)c1ccccc1-2	217.9*	-294.2	79.0*	·	·
Oc1ccccc1Nc1nc(NCC2CCCO2)c2ccccc2n1 (centres undefined)	11.3	0.2	7.0	5.3	i
Cc1ccc(C(=O)OCC(=O)Nc2ccccc2)cc1NC(=O)c1ccco1	6.4	-60.2	5.4	-4.4	i
O=C(Nc1ccc(OC(F)(F)F)cc1)Nc1cccc([N+](=O)[O-])c1	11.2	-0.5	53.2*	0.6	i
CCNc1nc(C)c(CN(C(C)=O)c2ccccc2)nc1C#N	1.8	-10.3	-7.2	5.1	+
Nc1nc(Nc2ccccc2)nc(NC2CCCCC2)c1[N+](=O)[O-]	11.7	-0.7	-5.1	1.0	i
NC1=NC[C@H](Cc2ccccc2)N1CCCCC1CCCCC1	32.8	11.6	57.8*	2.6	i
Cc1nc2cc(C(F)(F)F)ccc2n1CCNc1nc(-c2ccc([N+](=O)[O-])c(Cl)c2)cs1	10.0	15.7	5.8	-1.2	i
